Laboratory results published in ChEMBL document CHEMBL1157534, “Discovery of novel, potent benzamide inhibitors of 11beta-hydroxysteroid dehydrogenase type 1 (11beta-HSD1) exhibiting oral activity in an enzyme inhibition ex vivo model” (J Med Chem, 2008).

Legend:
[1] = biological target: T1, 11-beta-hydroxysteroid dehydrogenase 1 (Homo sapiens, UniProt P28845); experiment: Inhibition of human cloned 11beta-HSD1 by scintillation proximity assay
[2] = biological target: T1, 11-beta-hydroxysteroid dehydrogenase 1; experiment: Inhibition of human recombinant 11beta-HSD1 expressed in HEK293 cells; format: cell-based
[3] = biological target: T1, 11-beta-hydroxysteroid dehydrogenase 1; experiment: Inhibition of human recombinant 11beta-HSD1 expressed in HEK293 cells in presence of 3% human serum albumin; format: cell-based
[4] = Metabolic stability in human liver microsomes assessed as compound remaining at 1 uM after 30 mins; format: ADME, Microsome; settings: read-out: Stability
[5] = Metabolic stability in rat liver microsomes assessed as compound remaining at 1 uM after 30 mins; format: ADME, Microsome; settings: read-out: Stability
[6] = biological target: T1, 11-beta-hydroxysteroid dehydrogenase 1; experiment: Inhibition of 11beta-HSD1 in human adipocytes; format: cell-based
[7] = biological target: T2, 11-beta-hydroxysteroid dehydrogenase type 2 (Homo sapiens, UniProt P80365); experiment: Inhibition of 11beta-HSD2 by scintillation proximity assay
T2 sequence (P80365 whole entry): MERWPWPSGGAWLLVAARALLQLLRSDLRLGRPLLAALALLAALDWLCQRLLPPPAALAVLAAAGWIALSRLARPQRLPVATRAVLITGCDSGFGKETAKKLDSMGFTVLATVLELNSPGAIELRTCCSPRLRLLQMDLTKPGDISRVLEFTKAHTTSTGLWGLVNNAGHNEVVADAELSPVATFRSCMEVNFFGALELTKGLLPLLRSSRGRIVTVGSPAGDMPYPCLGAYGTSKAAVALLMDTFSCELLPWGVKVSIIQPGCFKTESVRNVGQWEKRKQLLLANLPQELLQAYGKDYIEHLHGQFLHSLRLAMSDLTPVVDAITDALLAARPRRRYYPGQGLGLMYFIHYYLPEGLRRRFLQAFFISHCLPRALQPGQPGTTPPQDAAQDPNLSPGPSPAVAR

[8] = Oral bioavailability in rat at 2.0 mg/kg; format: ADME, organism-based; settings: in vivo
Method in brief: (§1)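 Oral bioavailability came from a 2.0 mg/kg po dose compared against an iv arm. The iv dose was 0.5 mg/kg in monkey, dog and one rat group, and 0.17 mg/kg in the other rat group.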

Rattus norvegicus [9] = experiment: Clearance in rat at 0.5 mg/kg, iv; format: ADME, organism-based; design: dose 0.5 mg/kg, route intravenous; settings: in vivo
Method in brief: (§2)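 Single iv dose of 0.5 mg/kg in rat, cynomolgus monkey or dog. This dose group was run alongside a 2.0 mg/kg oral arm. Clearance, half-life, Vdss and AUC were taken from the iv arm.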

[10] = Half life in rat at 0.5 mg/kg, iv; format: ADME, organism-based; design: dose 0.5 mg/kg, route intravenous; settings: in vivo; method in brief: as §2
[11] = Volume of distribution at steady state in rat at 0.5 mg/kg, iv; format: ADME, organism-based; design: dose 0.5 mg/kg, route intravenous; settings: in vivo, read-out: Vdss; method in brief: as §2
Rattus norvegicus [12] = experiment: AUC in rat at 0.5 mg/kg, iv; format: ADME, organism-based, Plasma; design: dose 0.5 mg/kg, route intravenous; settings: in vivo; method in brief: as §2
Cynomolgus monkey [13] = experiment: Clearance in cynomolgus monkey at 0.5 mg/kg, iv; format: ADME, organism-based, Macaca fascicularis; design: dose 0.5 mg/kg, route intravenous; settings: in vivo; method in brief: as §2
[14] = Half life in cynomolgus monkey at 0.5, iv; format: ADME, organism-based, Macaca fascicularis; settings: in vivo; method in brief: as §2
[15] = Volume of distribution at steady state in cynomolgus monkey at 0.5, iv; format: ADME, organism-based, Macaca fascicularis; settings: in vivo, read-out: Vdss; method in brief: as §2
Cynomolgus monkey [16] = experiment: AUC in cynomolgus monkey at 0.5, iv; format: ADME, organism-based, Macaca fascicularis, Plasma; settings: in vivo; method in brief: as §2
[17] = Oral bioavailability in cynomolgus monkey at 2.0; format: ADME, organism-based, Macaca fascicularis; settings: in vivo; method in brief: as §1
Canis familiaris [18] = experiment: Clearance in dog at 0.5 mg/kg, iv; format: ADME, organism-based, Canis lupus familiaris; design: dose 0.5 mg/kg, route intravenous; settings: in vivo; method in brief: as §2
[19] = Half life in dog at 0.5, iv; format: ADME, organism-based, Canis lupus familiaris; settings: in vivo; method in brief: as §2
[20] = Volume of distribution at steady state in dog at 0.5, iv; format: ADME, organism-based, Canis lupus familiaris; settings: in vivo, read-out: Vdss; method in brief: as §2
Canis familiaris [21] = experiment: AUC in dog at 0.5, iv; format: ADME, organism-based, Canis lupus familiaris, Plasma; settings: in vivo; method in brief: as §2
[22] = Oral bioavailability in dog at 2.0; format: ADME, organism-based, Canis lupus familiaris; settings: in vivo; method in brief: as §1
[23] = Inhibition of cynomolgus monkey recombinant 11beta-HSD1; design: species or system Macaca fascicularis
Plasma = experiment: Drug level in of cynomolgus monkey plasma at 2 mg/kg, po; format: ADME, organism-based, Macaca fascicularis; design: dose 2 mg/kg, route oral; settings: in vivo
Method in brief: (§3)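 Cynomolgus monkeys received an oral dose of 2 or 10 mg/kg and were sacrificed 2 h postdose. Mesenteric fat was excised and compound levels were determined in adipose (ng/g) and in plasma.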

[24] = Drug level in of cynomolgus monkey mesenteric fat at 2 mg/kg, po; format: ADME, organism-based, Macaca fascicularis; design: dose 2 mg/kg, route oral; settings: in vivo; method in brief: as §3
[25] = Drug level in of cynomolgus monkey mesenteric fat at 10 mg/kg, po; format: ADME, organism-based, Macaca fascicularis; design: dose 10 mg/kg, route oral; settings: in vivo; method in brief: as §3
Cynomolgus monkey [26] = experiment: Ex vivo inhibition of 11beta-HSD1 in orally dosed cynomolgus monkey mesenteric fat assessed as [3H][…] production; settings: Macaca fascicularis, oral
[27] = Clearance in rat; format: ADME, organism-based; settings: in vivo
Rattus norvegicus [28] = experiment: Clearance in rat at 0.17 mg/kg, iv; format: ADME, organism-based; design: dose 0.17 mg/kg, route intravenous; settings: in vivo
Method in brief: (§4)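 Rats were given a single iv dose of 0.17 mg/kg, with a parallel 2.0 mg/kg oral arm. Clearance, half-life, Vdss and AUC were derived from the iv data.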

[29] = Half life in rat at 0.17 mg/kg, iv; format: ADME, organism-based; design: dose 0.17 mg/kg, route intravenous; settings: in vivo; method in brief: as §4
[30] = Volume of distribution at steady state in rat at 0.17 mg/kg, iv; format: ADME, organism-based; design: dose 0.17 mg/kg, route intravenous; settings: in vivo, read-out: Vdss; method in brief: as §4
Rattus norvegicus [31] = experiment: AUC in rat at 0.17 mg/kg, iv; format: ADME, organism-based, Plasma; design: dose 0.17 mg/kg, route intravenous; settings: in vivo; method in brief: as §4

T1 sequence (P28845 whole entry): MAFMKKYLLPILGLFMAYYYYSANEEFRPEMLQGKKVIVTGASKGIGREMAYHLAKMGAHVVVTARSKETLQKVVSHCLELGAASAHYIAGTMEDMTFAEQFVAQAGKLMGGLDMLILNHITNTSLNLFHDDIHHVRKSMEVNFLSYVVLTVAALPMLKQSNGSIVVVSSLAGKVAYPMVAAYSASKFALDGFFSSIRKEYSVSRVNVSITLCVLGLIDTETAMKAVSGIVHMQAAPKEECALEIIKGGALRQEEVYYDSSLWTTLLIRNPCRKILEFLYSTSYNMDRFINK

| SMILES | IC50 [1] | IC50 [2] | IC50 [3] | remaining at 0.5 h, 1 µM [4] | remaining at 0.5 h, 1 µM [5] | IC50 [6] | IC50 [7] | other results |
| --- | --- | --- | --- | --- | --- | --- | --- | --- |
| C[C@](O)(c1ccc(C(=O)N(C2CC2)[C@H]2CC[C@H](c3cccnc3)CC2)cc1)C(F)(F)F | 1.4 nM | 5.8 nM | 124 nM | > 90% | 51% | 3 nM | > 10000 nM | bioavailability [8]: 72%; CL (Rattus norvegicus [9]): 17 mL/min/kg; half-life [10]: 4.5 h; Vd [11]: 6.7 L/kg; AUC (Rattus norvegicus [12]): 481 ng·h/mL; CL (Cynomolgus monkey [13]): 8.3 mL/min/kg; half-life [14]: 11.2 h; Vd [15]: 8.1 L/kg; AUC (Cynomolgus monkey [16]): 1010 ng·h/mL; bioavailability [17]: 64%; CL (Canis familiaris [18]): 10 mL/min/kg; half-life [19]: 9.3 h; Vd [20]: 3.5 L/kg; AUC (Canis familiaris [21]): 915 ng·h/mL; bioavailability [22]: 4%; IC50 [23]: 39 nM; Drug uptake (Plasma): 604 ng/mL; Drug uptake [24]: 1211 ng/mL; Drug uptake [25]: 2890 ng/g; ED50 (Cynomolgus monkey [26]): 2 mg/kg |
| CCN(C(=O)c1ccc([C@](C)(O)C(F)(F)F)cc1)C1CCCCC1 | 1.3 nM | 1.3 nM | 25 nM | 5% | < 5% |  |  | clearance [27]: 51.7 mL/min/kg |
| C[C@](O)(c1ccc(C(=O)N(C2CCCCC2)C2CC2)cc1)C(F)(F)F | 0.8 nM | 2.4 nM | 38 nM | 81% | < 5% |  | > 10000 nM |  |
| C[C@](O)(c1ccc(C(=O)N(C2CC2)[C@H]2CC[C@H](c3ccccc3)CC2)cc1)C(F)(F)F | 1.3 nM | 16 nM | 155 nM | > 90% | > 90% | 9.8 nM | > 10000 nM |  |
| C[C@](O)(c1ccc(C(=O)N(C2CC2)[C@H]2CC[C@@H](c3ccccc3)CC2)cc1)C(F)(F)F | 6.1 nM | 18 nM | 123 nM | 9% | < 5% |  | > 10000 nM |  |
| C[C@](O)(c1ccc(C(=O)N(C2CC2)[C@H]2CC[C@H](F)CC2)cc1)C(F)(F)F | 6.6 nM |  | 140 nM | 81% | 16% | 4.1 nM | > 10000 nM |  |
| C[C@H]1CCCCN1S(=O)(=O)c1ccc(C(C)(O)C(F)(F)F)cc1 (stereo partly drawn) |  | 2.1 nM |  |  |  |  |  |  |
| C[C@](O)(c1ccc(C(=O)N(C2CC2)[C@H]2CC[C@H](c3ccc(C#N)cc3)CC2)cc1)C(F)(F)F | 0.7 nM | 12 nM | 161 nM | > 90% | > 90% | 3.4 nM | > 10000 nM | CL (Rattus norvegicus [28]): 1.83 mL/min/kg; half-life [29]: 15.7 h; Vd [30]: 2.5 L/kg; AUC (Rattus norvegicus [31]): 1590 ng·h/mL; bioavailability [8]: 29% |
| C[C@](O)(c1ccc(C(=O)N(C2CC2)[C@H]2CC[C@H](CCC#N)CC2)cc1)C(F)(F)F | 0.7 nM | 1.3 nM | 11 nM | > 90% | 42% | 0.2 nM | > 10000 nM | CL (Rattus norvegicus [28]): 21.3 mL/min/kg; half-life [29]: 0.5 h; Vd [30]: 0.91 L/kg; AUC (Rattus norvegicus [31]): 393 ng·h/mL; bioavailability [8]: 83% |
| C[C@](O)(c1ccc(C(=O)N(CC(F)(F)F)C2CCCCC2)cc1)C(F)(F)F | 2.6 nM | 24 nM | 163 nM | 17% | < 5% |  |  |  |
| CC(O)(c1ccc(C(=O)N(CC2CC2)C2CCCCC2)cc1)C(F)(F)F (racemic) | 9 nM | 38 nM | 849 nM | 23% | < 5% |  |  |  |
